Data set [1] can be described thus: melting temperature; fluorescence melt of hairpins on a sequencing array, two-state fit, raised by 9.35 °C to match UV melts. Conditions: sodium 0.088 M. In outline: (§1)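 In 50 mM Na-HEPES pH 8.0 containing 25 mM NaCl, hairpins from the library on a sequenced MiSeq flow cell were imaged for Cy3 fluorescence at 2.5 °C steps up to 60 °C, with Cy3 and quencher oligos annealed. After normalisation to pre-quench Cy3 and to control constructs, two-state fits with bootstrapping gave melting temperature and folding enthalpy. Four replicates were combined by inverse-variance weighting, and fitted temperatures were shifted up by 9.35 °C to match UV melts.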

Data set [2] is described as follows: folding enthalpy; higher = less favourable; fluorescence melt of hairpins on a sequencing array, two-state fit. Conditions: sodium 0.088 M. In outline:
as §1

For GTAGCACGAAAGTGATAC (((.(((....))).))), in data set [1], the Tm was 58.4 °C. Further, the folding enthalpy in data set [2] is -39 kcal/mol.

With GTAGCACGAAAGTGTAC (((.(((....)))))), the Tm in data set [1] was determined as 40.4 °C. Further, the folding enthalpy in data set [2] is -14.2 kcal/mol.

Turning to GTAGCGCGAAAGCGTAC (((.(((....)))))), the Tm in data set [1] amounted to 44 °C. Moreover, the folding enthalpy in data set [2] was -10.8 kcal/mol.

In the case of GTAGGAGCGAAAGCTTAC (((..(((....)))))), in data set [1], the Tm is 31.2 °C. The folding enthalpy in data set [2] was -11.2 kcal/mol.

Regarding GTAGGCGAAAGCCAGTAC ((((((....)))..))), in data set [1], the Tm stood at 27.4 °C. Moreover, the folding enthalpy in data set [2] was -8.17 kcal/mol.

Regarding GTAGGCGAAAGCCTCTAC ((((((....)))..))), in data set [1], the Tm is 36.4 °C. In data set [2], the folding enthalpy is -8.87 kcal/mol.

For the sequence GTAGGCGGAAACGCTTAC (((.(((....))).))), in data set [1], the Tm worked out at 48.2 °C. For the same sequence, in data set [2], the folding enthalpy is -23.1 kcal/mol.

With GTAGGGCGAAAGCCTAC (((.(((....)))))), the Tm in data set [1] is 51.8 °C. Moreover, in data set [2], the folding enthalpy was -14.1 kcal/mol.

On to GTAGGGGGAAACCCTTGC (.(.(((....))).).), for which the Tm in data set [1] came to 31.9 °C. Moreover, the folding enthalpy in data set [2] is -13.2 kcal/mol.

On to GTAGGGGGAAACTCCTAC (((((.(....).))))), for which the Tm in data set [1] came to 47.2 °C. Further, the folding enthalpy in data set [2] is -28.5 kcal/mol.

With GTAGGTCGAAAGACGTAC (((.(((....))).))), the Tm in data set [1] came out at 51.7 °C. Further, the folding enthalpy in data set [2] is -36.2 kcal/mol.

As for GTAGGTGCGAAAGCATAC (((..(((....)))))), the Tm in data set [1] came to 31.1 °C. For the same sequence, the folding enthalpy in data set [2] was -8.27 kcal/mol.

In the case of GTAGGTGGAAACACTTGC (.(.(((....))).).), in data set [1], the Tm turned out to be 31.7 °C. The folding enthalpy in data set [2] was -14.3 kcal/mol.

GTAGGTGGAAACGCTTAC (((.(.(....).).))): in data set [1], the Tm worked out at 31.4 °C. Also, the folding enthalpy in data set [2] is -23 kcal/mol.

In the case of GTAGGTGGAAACGTCTAC ((((..(....)..)))), in data set [1], the Tm came out at 28.8 °C. In addition, the folding enthalpy in data set [2] was -16.8 kcal/mol.

For GTAGTAGAAATACTAC ((((((....)))))), the Tm in data set [1] came to 43.1 °C. Moreover, the folding enthalpy in data set [2] is -26.1 kcal/mol.

For the sequence GTAGTCCCGAAAGGGTAC (((..(((....)))))), the Tm in data set [1] came to 31.5 °C. In data set [2], the folding enthalpy is -10.8 kcal/mol.

In the case of GTAGTCCGAAAGGAATAC (((.(((....))).))), the Tm in data set [1] was determined as 49.7 °C. In addition, the folding enthalpy in data set [2] was -37.6 kcal/mol.

For GTAGTCGAAAGACACTAC ((((((....)))..))), in data set [1], the Tm came to 39.6 °C. Also, the folding enthalpy in data set [2] is -19.7 kcal/mol.

For the sequence GTAGTCGAAAGACAGTAC ((((((....)))..))), the Tm in data set [1] amounted to 27.2 °C. In addition, in data set [2], the folding enthalpy is -12.5 kcal/mol.

Regarding GTAGTCGAAAGACCTAC ((((((....))).))), the Tm in data set [1] is 36.8 °C. The folding enthalpy in data set [2] is -18.9 kcal/mol.

Take GTAGTCGAAAGACGATAC ((((((....)))..))): the Tm in data set [1] was 35.6 °C. Besides, the folding enthalpy in data set [2] was -13 kcal/mol.

Turning to GTAGTCGAAAGACTTAC ((((((....))).))), the Tm in data set [1] is 39.9 °C. Further, the folding enthalpy in data set [2] is -13.2 kcal/mol.

With GTAGTCGAAAGACTTTAC ((((((....)))..))), the Tm in data set [1] came to 29.5 °C. Besides, in data set [2], the folding enthalpy was -13.7 kcal/mol.

Turning to GTAGTGCGAAAGCAATAC (((.(((....))).))), in data set [1], the Tm came to 53.9 °C. In data set [2], the folding enthalpy was -28 kcal/mol.

With GTAGTGGGAAACCACTAC (((((((....))))))), the Tm in data set [1] stood at 63.4 °C. Further, the folding enthalpy in data set [2] was -30.3 kcal/mol.

Turning to GTAGTGGGAAACTGCTAC ((((..(....)..)))), the Tm in data set [1] stood at 36.8 °C. Besides, the folding enthalpy in data set [2] was -23.4 kcal/mol.

Consider GTAGTTCCGAAAGGATAC (((..(((....)))))), for which, in data set [1], the Tm is 27.7 °C. Besides, the folding enthalpy in data set [2] is -11.6 kcal/mol.

As for GTATAACGAAAGTTGTAC (((.(((....))).))), in data set [1], the Tm came to 45.5 °C. Also, the folding enthalpy in data set [2] is -28.4 kcal/mol.

In the case of GTATAACGAAAGTTTAC (((.(((....)))))), the Tm in data set [1] was 30.4 °C. The folding enthalpy in data set [2] is -16.8 kcal/mol.

As to GTATACGAAAGTAGCTAC ((((((....)))..))), the Tm in data set [1] came out at 24.4 °C. Moreover, the folding enthalpy in data set [2] was -8.67 kcal/mol.

For GTATACGAAAGTATAC ((((((....)))))), the Tm in data set [1] came to 54.2 °C. In data set [2], the folding enthalpy was -28.4 kcal/mol.

Take GTATACGGAAACGTATGC (.(((((....))))).): the Tm in data set [1] was 46.4 °C. For the same sequence, the folding enthalpy in data set [2] is -24.5 kcal/mol.

Take GTATAGCCGAAAGGCTAC (((..(((....)))))): in data set [1], the Tm came to 36.4 °C. Moreover, in data set [2], the folding enthalpy is -7.94 kcal/mol.

GTATAGCGAAAGCTTAC (((.(((....)))))): the Tm in data set [1] is 39.2 °C. In data set [2], the folding enthalpy was -12.8 kcal/mol.

As to GTATAGCGAAAGCTTTAC (((.(((....))).))), in data set [1], the Tm was 40.9 °C. The folding enthalpy in data set [2] is -22 kcal/mol.

For the sequence GTATAGGGAAACCTGTAC (((.(((....))).))), the Tm in data set [1] is 39.2 °C. In data set [2], the folding enthalpy was -30.3 kcal/mol.

For the origin of these results see the array DNA melting data of Ke et al. (doi:10.1101/2024.01.08.574731).
